Laboratory results reported in ChEMBL document CHEMBL1155259, “Synthesis and multidrug resistance reversal activity of dihydroptychantol A and its novel derivatives” (2009).

Tests used:
K562 = experiment: Cytotoxicity against human K562 cells at 10 uM after 48 hrs by MTT assay; assay type: functional; settings: K562, 48 h
How it was run: (§1)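 Cells grown in RPMI 1640 with 10% FBS at 37 °C, 5% CO₂ until roughly 50–70% confluent, then cultured in 24-well plates and exposed to vehicle (DMSO) or test compound alone at 10 μM for 48 h. Percent growth inhibition measured by MTT assay; three replicates per treatment, assay repeated at least thrice.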

[1] = Cytotoxicity against vincristine-resistant human KB/VCR cells at 10 uM after 48 hrs by MTT assay; assay type: functional; how it was run: as §1
KB = experiment: Cytotoxicity against human KB cells at 10 uM after 48 hrs by MTT assay; assay type: functional; how it was run: as §1
[2] = Cytotoxicity against adriamycin-resistant human K562/A02 cells at 10 uM after 48 hrs by MTT assay; assay type: functional; settings: K562/A02, 48 h; how it was run: as §1
KB/VCR = experiment: Reversal of P-gp-mediated multidrug resistance in human KB/VCR cells assessed as reversal factor, ratio of vincristine ID50 without drug to vincristine ID50 with drug at 10 uM after 48 hrs by MTT assay; assay type: cell-based
How it was run: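 KB/VCR cells in RPMI 1640 with 10% FBS (37 °C, 5% CO₂) seeded at 6 × 10⁴/ml in 24-well plates. They were co-treated with a range of vincristine concentrations, with or without test compound at 10 μM, and viability read by MTT. Vincristine ID₅₀ was derived relative to untreated cells (100%). RF = ID₅₀ of vincristine alone / ID₅₀ with compound. Triplicates, repeated at least thrice.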

SMILES	inhibition at 10 µM (K562) [%]	inhibition at 10 µM [1] [%]	inhibition at 10 µM (KB) [%]	inhibition at 10 µM [2] [%]	Ratio (KB/VCR)
NNc1nc2c(s1)-c1cccc(c1)Oc1ccc(O)cc1CCc1ccc(O)c(c1)Oc1ccc-2cc1	37.1	19.4	51.1	13.7	
COc1ccc2c(c1)CCc1ccc(OC)c(c1)Oc1ccc(cc1)-c1nc(NN)sc1-c1cccc(c1)O2	32.1	0	0	18.8	10.6
COc1ccc2c(c1)CCc1ccc(OC)c(c1)Oc1ccc(cc1)-c1nc(N)sc1-c1cccc(c1)O2	58.7	0	0	26.8	12.3
Nc1nc2c(s1)-c1cccc(c1)Oc1ccc(O)cc1CCc1ccc(O)c(c1)Oc1ccc-2cc1	11.6	0	0	10.1	13.8
COc1ccc2c(c1)CCc1ccc(OC)c(c1)Oc1ccc(cc1)C(O)C(Br)c1cccc(c1)O2 (centres undefined)	38.5	0	2.82	11.9	10.5
